Data from ChEMBL document CHEMBL5136969, “A niclosamide-tobramycin hybrid adjuvant potentiates cefiderocol against P. aeruginosa” (2021).
The source made the active and inactive calls.

Tests used:
Escherichia coli [1] = test: Potentiation of tobramycin-induced antibiotic activity against Escherichia coli ATCC 25922 assessed as MIC fold reduction at 8 ug/ml after 18 hrs by microbroth dilution method; assay type: functional; conditions: dose 8 µg/ml
Pseudomonas aeruginosa [2] = test: Potentiation of piperacilin-induced antibiotic activity against Pseudomonas aeruginosa PAO1 assessed as MIC fold reduction at 8 ug/ml after 18 hrs by microbroth dilution method; assay type: functional; conditions: dose 8 µg/ml
Escherichia coli [3] = test: Potentiation of minocycline-induced antibiotic activity against Escherichia coli ATCC 25922 assessed as MIC fold reduction at 8 ug/ml after 18 hrs by microbroth dilution method; assay type: functional; conditions: dose 8 µg/ml
How it was run: (§1)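 Adjuvant held at a fixed 8 μg/mL while the antibiotic was 2-fold serially diluted in Mueller-Hinton broth (MHB), per CLSI microbroth dilution. Overnight cultures were adjusted in saline to 0.5 McFarland, then diluted 1:50 in MHB to about 5 × 10^5 CFU/mL final, and incubated 18 h at 37 °C. MIC was the lowest concentration with no visible turbidity, confirmed at 590 nm. Fold potentiation = MIC alone / MIC with adjuvant.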

Pseudomonas aeruginosa [4] = test: Potentiation of doxycycline-induced antibiotic activity against Pseudomonas aeruginosa PAO1 assessed as MIC fold reduction at 8 ug/ml after 18 hrs by microbroth dilution method; assay type: functional; conditions: dose 8 µg/ml; how it was run: as §1
Escherichia coli [5] = test: Potentiation of doxycycline-induced antibiotic activity against Escherichia coli ATCC 25922 assessed as MIC fold reduction at 8 ug/ml after 18 hrs by microbroth dilution method; assay type: functional; conditions: dose 8 µg/ml; how it was run: as §1
Escherichia coli [6] = test: Potentiation of erythromycin-induced antibiotic activity against Escherichia coli ATCC 25922 assessed as MIC fold reduction at 8 ug/ml after 18 hrs by microbroth dilution method; assay type: functional; conditions: dose 8 µg/ml; how it was run: as §1
Acinetobacter baumannii [7] = test: Potentiation of novobiocin-induced antibiotic activity against Acinetobacter baumannii ATCC 17978 assessed as MIC fold reduction at 8 ug/ml after 18 hrs by microbroth dilution method; assay type: functional; conditions: dose 8 µg/ml
Pseudomonas aeruginosa [8] = test: Potentiation of linezolid-induced antibiotic activity against Pseudomonas aeruginosa PAO1 assessed as MIC fold reduction at 8 ug/ml after 18 hrs by microbroth dilution method; assay type: functional; conditions: dose 8 µg/ml; how it was run: as §1
Escherichia coli [9] = test: Potentiation of cindamycin-induced antibiotic activity against Escherichia coli ATCC 25922 assessed as MIC fold reduction at 8 ug/ml after 18 hrs by microbroth dilution method; assay type: functional; conditions: dose 8 µg/ml; how it was run: as §1
Pseudomonas aeruginosa [10] = test: Potentiation of pleuromutilin-induced antibiotic activity against Pseudomonas aeruginosa PAO1 assessed as MIC fold reduction at 8 ug/ml after 18 hrs by microbroth dilution method; assay type: functional; conditions: dose 8 µg/ml
Acinetobacter baumannii [11] = test: Potentiation of trimethoprim-induced antibiotic activity against Acinetobacter baumannii ATCC 17978 assessed as MIC fold reduction at 8 ug/ml after 18 hrs by microbroth dilution method; assay type: functional; conditions: dose 8 µg/ml
Escherichia coli [12] = test: Potentiation of trimethoprim-induced antibiotic activity against Escherichia coli ATCC 25922 assessed as MIC fold reduction at 8 ug/ml after 18 hrs by microbroth dilution method; assay type: functional; conditions: dose 8 µg/ml
Escherichia coli [13] = test: Antibacterial activity against Escherichia coli ATCC 25922 assessed as reduction in bacterial growth after 18 hrs by microbroth dilution method; assay type: functional
How it was run: (§2)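 CLSI microbroth dilution in MHB. Overnight cultures were adjusted to 0.5 McFarland in saline, diluted 1:50, and inoculated at about 5 × 10^5 CFU/mL. Agents were 2-fold serially diluted and incubated 18 h at 37 °C. MIC is the lowest concentration without visible turbidity, confirmed by absorbance at 590 nm. Medium with and without cells served as controls.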

Pseudomonas aeruginosa [14] = test: Potentiation of cefotaxime-induced antibiotic activity against […] Pseudomonas aeruginosa PAO1 assessed as MIC fold reduction at 8 ug/ml after 18 hrs by microbroth dilution method; assay type: functional, organism-based; conditions: dose 8.0 µg/ml; how it was run: as §1
Pseudomonas aeruginosa [15] = test: Potentiation of ceftazidime-induced antibiotic activity against MDR clinical isolate Pseudomonas aeruginosa PA260 assessed as MIC fold reduction at 8 ug/ml after 18 hrs by microbroth dilution method; assay type: functional, organism-based; conditions: dose 8.0 µg/ml; how it was run: as §1
Pseudomonas aeruginosa [16] = test: Potentiation of ceftazidime-induced antibiotic activity against MDR clinical isolate Pseudomonas aeruginosa PA264 assessed as MIC fold reduction at 8 ug/ml after 18 hrs by microbroth dilution method; assay type: functional, organism-based; conditions: dose 8.0 µg/ml; how it was run: as §1
Pseudomonas aeruginosa [17] = test: Potentiation of ceftolozane-induced antibiotic activity against MDR clinical isolate Pseudomonas aeruginosa PA264 assessed as MIC fold reduction at 8 ug/ml after 18 hrs by microbroth dilution method; assay type: functional, organism-based; conditions: dose 8.0 µg/ml; how it was run: as §1
Pseudomonas aeruginosa [18] = test: Antibacterial activity against MDR clinical isolate Pseudomonas aeruginosa PA262 assessed as reduction in bacterial growth after 18 hrs by microbroth dilution method; assay type: functional
How it was run: (§3)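 CLSI broth microdilution. Overnight cultures were adjusted in saline to 0.5 McFarland, diluted 1:50 in Mueller-Hinton broth (MHB), and inoculated at about 5 × 10^5 CFU/mL. Agents were 2-fold serially diluted in MHB, mixed 1:1 with inoculum, and held at 37 °C for 18 h. MIC was the lowest concentration with no visible turbidity, confirmed at 590 nm.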

Pseudomonas aeruginosa [19] = test: Antibacterial activity against MDR clinical isolate Pseudomonas aeruginosa PA108590 assessed as reduction in bacterial growth after 18 hrs by microbroth dilution method; assay type: functional; how it was run: as §3
Pseudomonas aeruginosa [20] = test: Antibacterial activity against colistin-resistant clinical isolate Pseudomonas aeruginosa PA91433 assessed as reduction in bacterial growth after 18 hrs by microbroth dilution method; assay type: functional
How it was run: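 Broth microdilution per CLSI in Mueller-Hinton broth (MHB). Overnight cultures were adjusted to 0.5 McFarland in saline, diluted 1:50 in MHB, and added at about 5 × 10^5 CFU/mL final to equal volumes of 2-fold serial dilutions of agent. Incubation was 18 h at 37 °C. MIC was the lowest concentration with no visible turbidity, confirmed by absorbance at 590 nm.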

Pseudomonas aeruginosa [21] = test: Antibacterial activity against colistin-resistant clinical isolate Pseudomonas aeruginosa PA91433 assessed as reduction in bacterial growth after 18 hrs in presence of cefiderocol by microbroth dilution method; assay type: functional
How it was run: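 Checkerboard in MHB (iron-replete, not iron-depleted CAMHB). Cefiderocol was 2-fold serially diluted along one axis and the adjuvant along the other. Inoculum was 0.5 McFarland diluted 1:50, about 5 × 10^5 CFU/mL final. Incubation was 18 h at 37 °C, with turbidity read visually and confirmed at 590 nm. FIC was the MIC in combination over the MIC alone for each agent, and the FIC index was their sum. Cut-offs were ≤0.5 synergy, >0.5–4 additive, >4 antagonism.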

Acinetobacter baumannii [22] = test: Antibacterial activity against Acinetobacter baumannii AB031 assessed as reduction in bacterial growth after 18 hrs by microbroth dilution method; assay type: functional; how it was run: as §2
Klebsiella pneumoniae [23] = test: Antibacterial activity against Klebsiella pneumoniae KP113254 assessed as reduction in bacterial growth after 18 hrs by microbroth dilution method; assay type: functional; how it was run: as §3
Klebsiella pneumoniae [24] = test: Antibacterial activity against Klebsiella pneumoniae KP113254 assessed as potentiation of cefiderocol antibacterial activity by measuring FIC after 18 hrs by microbroth dilution method; assay type: functional
How it was run: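 Checkerboard in MHB. Cefiderocol was 2-fold serially diluted along one axis and the adjuvant along the other. Inoculum was prepared from 0.5 McFarland saline suspensions diluted 1:50 in MHB, giving about 5 × 10^5 CFU/mL final. Plates ran 18 h at 37 °C, with turbidity confirmed at 590 nm. FIC = combination MIC ÷ MIC alone for each agent, and FIC index = sum of both. Interpretation: ≤0.5 synergy, >0.5–4 additive, >4 antagonism.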

Pseudomonas aeruginosa [25] = test: Potentiation of moxifloxacin-induced antibiotic activity against Pseudomonas aeruginosa PA260 assessed as MIC fold reduction in ID-CAMHB condition at 8 ug/ml after 18 hrs by microbroth dilution method; assay type: functional, organism-based; conditions: dose 8.0 µg/ml

NC[C@H]1O[C@H](O[C@H]2[C@H](OCCCCc3cn(-c4ccc(NC(=O)c5cc(Cl)ccc5O)cc4)nn3)[C@@H](O[C@H]3O[C@H](CO)[C@@H](O)[C@H](N)[C@H]3O)[C@H](N)C[C@@H]2N)[C@H](N)C[C@@H]1O
1 µg/mL: MIC (Pseudomonas aeruginosa [21])
0.5: FIC (Klebsiella pneumoniae [24])
4: fold change (FC) (Escherichia coli [1]) | fold change (FC) (Pseudomonas aeruginosa [2]) | fold change (FC) (Escherichia coli [3]) | fold change (FC) (Pseudomonas aeruginosa [4]) | fold change (FC) (Escherichia coli [5]) | fold change (FC) (Escherichia coli [6]) | fold change (FC) (Acinetobacter baumannii [7]) | fold change (FC) (Pseudomonas aeruginosa [8]) | fold change (FC) (Escherichia coli [9]) | fold change (FC) (Pseudomonas aeruginosa [10]) | fold change (FC) (Acinetobacter baumannii [11]) | fold change (FC) (Escherichia coli [12])
> 128 µg/mL: MIC (Escherichia coli [13]) | MIC (Pseudomonas aeruginosa [18]) | MIC (Pseudomonas aeruginosa [19]) | MIC (Pseudomonas aeruginosa [20]) | MIC (Acinetobacter baumannii [22]) | MIC (Klebsiella pneumoniae [23])
active: Activity (Pseudomonas aeruginosa [14]) | Activity (Pseudomonas aeruginosa [15]) | Activity (Pseudomonas aeruginosa [16]) | Activity (Pseudomonas aeruginosa [17]) | Activity (Pseudomonas aeruginosa [25])
